Experimental data published in the EternaBench riboswitch data.

Tested on: MS2 coat protein
Experiment: apparent Kd, MS2 coat protein; higher = weaker binding; RNA-MaP array; FMN 200 µM where present
In short: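 On Illumina sequencing-chip clusters, designs were transcribed by stalled E. coli RNA polymerase and titrated with SNAP-549-labelled MS2 coat protein (0.7 or 1.5 nM, doubling to 3 µM), without and then with constant ligand, in 100 mM Tris-HCl pH 7.5, 80 mM KCl, 4 mM MgCl2, BSA, DTT, yeast tRNA and Tween-20. Apparent Kd is the median of filtered per-cluster curve fits to green signal normalised to red-channel RNA signal and control-cluster median Fmax.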

[1] = designed as: ON switch for flavin mononucleotide, no ligand
[2] = ligand present: flavin mononucleotide, designed as: ON switch for flavin mononucleotide
[3] = designed as: OFF switch for flavin mononucleotide, no ligand
[4] = ligand present: flavin mononucleotide, designed as: OFF switch for flavin mononucleotide

Row | Sequence | apparent Kd [1] [nM] | apparent Kd [2] [nM] | apparent Kd [3] [nM] | apparent Kd [4] [nM]
1 | CCUGUCGUAUGAGGAUAUGGUCAGCUUUGCUGACCAGAAGGCAUGUCAAUAGACAUGAGGAUCACCCAUGUAGUAAAGACAGGA | 381 | 40.1 | – | –
2 | CGAACUAAGUAGAAGGCAGUCUUAAAAUAGGACUGAGGAUAUACAUGAGGAUCACCCAUGUACUCCUUUAAUAAGUUUGAAAUA | – | – | 5.31 | 5.38
3 | UGAUCGAAAGAUCAUAGAUUCUGCUAGGAUAUGCAGAAGUUGCGAUUUACAUGAGGAUCACCCAUGUAGAAGGAGUAGAGUCUA | – | – | 7.16 | 7.16
4 | GUACGUGGACAGAAGGCGACAUGAGGAUCACCCAUGUUGGCUCGGGUACGAGCAAUCCGCGUGAUUGAGGAUAUGUCUGCGGGC | – | – | 6.25 | 9.93
5 | GGGUUCAUGUAAGGAUAUGUAUUGUUAAUCGGAGCAGAAGGUACAUGAGGAUCACCCAUGUCAACCUAGAGCAGGGCUUUUUAG | – | – | 27 | 110
6 | CUCUCACAUGAGGAUCACCCAUGUCCACCUCCGUGAGGAUAUAGAUAAUAAAUACAUUUACUAGAAGGCGCAUCCC | 285 | 298 | – | –
7 | AAUGGCAUAGAGAAGGCGCCGCAGCUCUUCCUCCCAUCCCAACGACAUGAGGAUCACCCAUGUAGCGAGGAUAUCUAUACCGUC | – | – | 7.08 | 12.5
8 | UAGAGCGCUUGAGGAUAUCGUUUUGUGAUGGUACUCAUGCCUGUUACAUGAGGAUCACCCAUGUACGAGAAGGCAGGCCGUUAG | – | – | 58.1 | 30.5
9 | GGAUUACAUGAGGAUCACCCAUGUGAGGAUAUCGAUGUCCUCAAUAAAGUGCGGGACUCGAGAAGGCACUUGGA | – | – | 63 | 83
10 | AUUAGCUGAGGAUAUGCAGCUUUGUUCGUCGAGUGAAAAGAACAUGAGGAUCACCCAUGUAGAAGGCAGUUGAC | – | – | 17.4 | 18.1
11 | UGCAGGCGAGGAUAUGCUCGGGUUGCUUGUCGAGAGGAUGCACAUGAGGAUCACCCAUGUAGAAGGUGUCUAUG | – | – | 47.5 | 56.2
12 | UUGCAGUCGUCAGGAUAUAGUAUUACGGCCUUUCAUUUCUUCAUACAUGAGGAUCACCCAUGUCGCUAGAAGGGCUUAUCGCUU | – | – | 14.8 | 13.2
13 | AUGUACCGGUGAGGAUAUUUUUAAUAGAGCUUUAUGAUAUACAUGAGGAUCACCCAUGUUACGUUAAAGAAGGCAUCGGAUUAA | – | – | 21 | 15.9
14 | CAGCGAAAGUAGAAGGCAGUACUGAUACAGUACUGAGGAUAUACAUGAGGAUCACCCAUGUACAAAAGCUGGAAAUAAAUAAAA | – | – | 6.56 | 6.81
15 | GUCUUUUUACAGAAGGUGUUUUACAUGAGGAUCACCCAUGUUUAUAUGUUUAAAUUUGAUAUUUACAAGGAUAUGUACUAAUCU | 25.3 | 17.4 | – | –
16 | UGGUACAUGAGGAUCACCCAUGUAAGAGCCCUCAUGCGAUGUAGAAGGUUAAUGCGAGUAGUGCUAAAGGAUAUACAUGAGUUU | – | – | 212 | 173
17 | ACGGACCUAGGAUAUACAUGAGGAUCACCCAUGUGCCCGCAUGGUCCGGGUCCUGAGAGUAGAAGGAGGAGCGA | – | – | 50.9 | 43.2
18 | GUAGCAUACGCAGGAUAUUCAUAUAAUAAAUAAACAUGAGGAUCACCCAUGUGGCGAAAGCCUUGGGAGAAGGGCGAAUGCUAC | 485 | 65.5 | – | –
19 | UUGUACCGGUGAGGAUAUUUUUGAUAGAACUUUAUGAUAUACAUGAGGAUCACCCAUGUUACUUUAAAGAAGGCAUCGGAUUAU | – | – | 19.4 | 15.3
20 | UUUUUAUAUGAAGGAUAUACUUAACAUGAGGAUCACCCAUGUGGUGUUGUGAGUGAGUGAGUUUAGUAGAAGGUCAAUUCUUUU | – | – | 236 | 205
21 | AUAUACUUUCGAGGAUAUCGGUGAUAAAUUUUACGAGAAGGCGAUAAAAGAUAUAAUCUUAUAGACAUGAGGAUCACCCAUGUA | 30.3 | 28 | – | –
22 | GGACGUCACAUUUACAUGAGGAUCACCCAUGUCUCUUGAUAUGAGGAUAUGUAUACGAAUCGUAUACAGAAGGCAUGGACGUCC | 71.7 | 29.8 | – | –
23 | UCGUAUAAGGGCAUUACACAUGAGGAUCACCCAUGUACGUUAGAGGAUAUGCAUUUCAGUUGAACGUAGAAGGCUAGAGAAGGG | – | – | 117 | 103
24 | GGAUCGAAUGUGAGGAUAUGCUGGUCCUUGGAUCAGCAGAAGGCACAUGAGGAUCACCCAUGUCCUCUCGGUCC | – | – | 248 | 458

Row | Sequence | apparent Kd [1] [nM] | apparent Kd [2] [nM] | apparent Kd [3] [nM] | apparent Kd [4] [nM]
25 | UUAAUGAUGUUAGGAUAUACAUGAGGAAUCCUCGUAGAAGGAACAUGACAUGAGGAUCACCCAUGUAACGCUCCGUAGAGCGUA | 70.2 | 94.3 | – | –
26 | GCCGGUUAAGUCAGGAUAUACCUAUGGAUACAUAGGUAGAAGGGACAUGAGGAUCACCCAUGUUCCUCAUCGGC | – | – | 16.1 | 48.9
27 | GUUGUAUGAGGAUAUACAUGAGGAUCACCCAUGUGUGUUGUGAACGAUGUACGUUUAUGUAGAAGGCGUGCGGC | – | – | 17.8 | 21.5
28 | AAACACGGACAUGAGGAUCACCCAUGUGGCGAAAGCCUUGGGAGAAGGAUUAAUGCAAAGCAUAAAUAGGAUAUUCAUACCGUG | 1270 | 243 | – | –
29 | AAUUAUUAUCGAGGAUAUCGUAUUGAAAUAAUAUGAGAAGGCGGGAUAAACAUGAGGAUCACCCAUGUGAGCCUGAUGCUUGUG | – | – | 19.2 | 35.4
30 | GGCGAUCAGGCUAACAUGAGGAUCACCCAUGUGGACUCAUGGUAGGAUAUGCUGUACUUUGUACAGCAGAAGGGCCGGAGAGCC | 46.1 | 187 | – | –
31 | UACGCACAGAAGUACUCCGGGUCCAGAAGGGACAUGAGGAUCACCCAUGUACCGUUGAUUGCUUGUCAGGAUAUGGACCCGGCC | – | – | 6.82 | 26.3
32 | UUACCUUAUGAGAAGGCGGUCAUGAAACAUGAUCGAGGAUAUCAUGUAAACAUGAGGAUCACCCAUGUAUGGGUAUUAUGGUAA | 395 | 53.7 | – | –
33 | GUGGCUCCCACAGGAUAUCCACAUGAGGAUCACCCAUGUCUAAUUAACAAAGGAGAAGGGUGGGACAACUCUGGUGACUGAGAG | 28.9 | 5.45 | – | –
34 | GUACUGAAGCUUUGCUUUAGUCGUACAUGAGGAUCACCCAUGUAGGAUAUGGUAGGCUUUGCUUACUAGAAGGAUAGAGUGAUU | – | – | – | 39.8
35 | GCAGCACUGUAGUACAUGAGGAUCACCCAUGUCGAUUGUUAUGAGGAUAUGCAUCGUAUGAAGAUGCAGAAGGCAUUGUGCUGC | 5.22 | 5.04 | – | –
36 | UGUCGGAGCAGAGGAUAUUACAUGAGGAUCACCCAUGUAUGAACCAAUAGCUGGAAACAGCAAUGUAAGAAGGCUGCUCAGACA | – | – | 11.9 | 137
37 | UCGGUUACAUGAGGAUCACCCAUGUCUCGGGCCCUAUUUAGCAGAAGGCCAGCUGGGCUACGGAUGGAGGAUAUGCUUAUGGCC | 147 | 36.5 | – | –
38 | CAUCAGUCUGUGAGGAUAUUGGUCGAGUGACUUAUUAAGAAGGCACAUGAGGAUCACCCAUGUGGGAAGUCAGG | – | – | 24.3 | 26.6
39 | ACUGUUGAGUAGAAGGUACGAUAUUAGUUAUAGUAAGGAUAUACUAACAUGAGGAUCACCCAUGUAUAAAUGGAUAAAUAUUCU | 9.91 | 11.5 | – | –
40 | UGGCUACAUGAGGAUCACCCAUGUCAGGAUAUGCCGUUGGAUUGACAUCGUCGUUCGGGUAGAAGGGACUGCGU | – | – | 47.6 | 53.1
41 | GUGGUCAGACAUGAGGAUCACCCAUGUGGAAUAAAUAACACACAGGAUAUCCAAUAUAAAAUAUAGGAGAAGGGUGGAUUGGUG | 253 | 181 | – | –
42 | UUAGAAUUGCAAGGAUAUCUAAUUUAGAUAGUAAGAGAAGGUGCUUGAUAGUUACAUGAGGAUCACCCAUGUUUUUGGGUUUAU | 545 | 412 | – | –
43 | AUUUAAUUUAAUAAGAUCACAUGAGGAUCACCCAUGUAUAUAUAGGAUAUCAGCUCGAAUAGAGCUGAGAAGGAUAUAUACAUG | – | – | 47.4 | 41
44 | GGUACUCAAAGAGUACCAAUUCGAACAUGAGGAUCACCCAUGUAGGAUAUGCUACUCAAAGAGUAGCAGAAGGACAUGUGCCUA | – | – | 15.6 | 73.6
45 | GUCCUUUCUGAGGAUAUUAUCUGGUUCGAUUGAUAAGAAGGCAGUACAUGAGGAUCACCCAUGUGGUUCGUUUG | – | – | 115 | 268
46 | CAGAAGUCAGGAUAUCCAUGGCGGCACUUGCGUGGUGGCGUGGAGAAGGGACAUGAGGAUCACCCAUGUAAAGC | – | – | 57.4 | 45.3
47 | AUAAUUAAUGCAGGAUAUCAGCACGUGUAGUGCUGAGAAGGGCACAUGAGGAUCACCCAUGUGAUCAAUUAAUAUUAAUAUUAU | – | – | 61 | 275
48 | UUUUUGUGAGGAUAUCAGUAGUAGAACAAUAGUACUACUACUGAGAAGGCACAUGAGGAUCACCCAUGUUUCUC | – | – | 50.2 | 294
